# High-throughput results (PubChem BioAssay)
# Hits are enriched below; roughly 0.79% of the tested compounds scored in any of these assays.
# PKA-R2B activ = activators of PKA-R2B holoenzyme, primary screen, biochemical, fluorescence polarization, Cy5-IP20, human; cAMP-dependent protein kinase catalytic subunit beta (Homo sapiens) + cAMP-dependent …; PKA-R2B holoenzyme dissociation; R2B truncated from residue 108, S112A mutant; 0% DMSO only, 100% 113 µM cGMP; activation, % at 11.4 µM; 340,000 tested, 0.079% active;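 active = activation above a cutoff set at the mean over all compounds plus 3 SD, cut at about 18% in these data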;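 note: higher means more holoenzyme dissociation and a rise in polarization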
# UCH37 DUB inh = inhibitors of human UCH37 deubiquitinase, primary screen, biochemical, Ub-AMC cleavage, fluorescence. inhibition, % (concentration not given with the values). AID 588478, 2011. Ubiquitin carboxyl-terminal hydrolase isozyme L5 (Homo sapiens), Q9Y5K5. 330,000 tested, 0.33% active. purified proteasome/UCH37;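 active = mean inhibition over replicate wells above about 20%, limit read from the data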;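 note: 0% = compound-free wells with enzyme and 100% = wells lacking proteasome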
# Target sequence (Q9Y5K5 whole entry, looked up): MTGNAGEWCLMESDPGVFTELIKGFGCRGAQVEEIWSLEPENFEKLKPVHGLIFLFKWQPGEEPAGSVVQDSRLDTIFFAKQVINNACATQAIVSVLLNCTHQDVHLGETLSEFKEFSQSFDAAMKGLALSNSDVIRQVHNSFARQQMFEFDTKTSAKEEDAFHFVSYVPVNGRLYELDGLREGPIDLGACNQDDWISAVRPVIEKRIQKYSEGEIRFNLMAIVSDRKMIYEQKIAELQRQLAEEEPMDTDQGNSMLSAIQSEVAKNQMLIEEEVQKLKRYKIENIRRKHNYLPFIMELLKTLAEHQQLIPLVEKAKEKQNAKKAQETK
#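 Schedule: 30 min plus 25 min, room temperature / Material: human UCH37 within purified proteasomes / Technique: AMC fluorescence intensity at 355/460 nm / Buffer or medium: pH 7.4 Tris-HCl (50 mM) with ovalbumin, ATP-MgCl2, DTT / Controls: wells without proteasome as full block, compound-free enzyme plus substrate as uninhibited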
# Rin1-Abl PPI inh = inhibitors of Rin1-Abl protein binding, primary screen, biochemical, TR-FRET; Tyrosine-protein kinase ABL1 (Homo sapiens) + Ras and Rab interactor 1 (Homo sapiens), …; inhibition, % at 7.35 µM; 360,000 tested, 0.4% active; AID 588664, 2011; in the data active = inhibition above about 5%, passing the limit was not always enough
# PKA-R1A act = activators of PKA-R1A holoenzyme, primary screen, biochemical, fluorescence polarization, Cy5-IP20, bovine R1A, mouse PKAc; PKA-R1A dissociation; scaled: DMSO 0%, 113 µM cGMP 100%; activation, % at 11.4 µM; 340,000 tested, 0.083% active; cAMP-dependent protein kinase type I-alpha regulatory subunit (Bos taurus) + …;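 active = percent activation above the mean of all tested compounds plus 3 SD, cut at about 19% in these data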;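 note: higher means more PKAc released from R1A so a rise in polarization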
# An asterisk follows results filed as active; . = no result given.
SMILES,PKA-R2B activ,UCH37 DUB inh,Rin1-Abl PPI inh,PKA-R1A act
CSc1ccccc1NC(=O)Cn1ccsc1=N,-7.1,0.0,1.9,6.5
O=C(c1ccccc1)N1CCC2(CC1)NCCc1[nH]cnc12,-4.2,4.1,0.8,-2.9
CCCCC#Cc1cncc(C(=O)NN)c1,-0.1,2.8,3.6,-13.2
NC(=O)CSc1nc2ccccc2n1-c1ccccc1,-4.6,4.9,4.6,-18.8
CCOC(=O)c1c(C)[nH]c(C(=O)CSc2nc3ccccc3o2)c1C,-1.2,1.4,3.4,-3.8
COc1ccc2c(=O)c(-c3ccccc3C)c(C)oc2c1,0.8,1.1,2.5,-2.6
COc1cc(/C=C2\C(=O)N(c3cccc(C(=O)O)c3)N=C2C)ccc1OCc1ccccc1,-2.0,.,5.9,2.9
C#CCOCCOCCOCCNc1nc(N2CCN(C(=O)[C@H]([C@@H](C)CC)n3cc([C@@H](N)CO)nn3)CC2)nc(N2CCN(C(=O)[C@H](CCCCN)n3cc([C@@H](N)CO)nn3)CC2)n1,-14.8,1.3,2.9,-5.2
O=C(COC(=O)c1ccc([N+](=O)[O-])o1)NCCCc1ccccc1,-1.2,20.1*,-0.6,-0.8
COc1ccc(C(=O)c2nccc3cc(OC)c(OC)cc23)cc1OC,-5.1,48.3*,13.9*,3.1
CC(=O)[C@@H]1[C@@H]2C(=O)N(Cc3ccccc3)C(=O)[C@@H]2C2c3ccccc3C=CN21 (stereo not given in full),5.9,58.2*,0.8,5.7
Cc1cc(C)nc(SCc2nnc(SCC(=O)Nc3nccs3)n2C)n1,-5.0,-0.6,0.4,-21.0
Cn1nc(-c2ccc(Cl)cc2)nc2c(=O)n(C)c(=O)nc1-2,.,91.9*,.,.
CC(=O)N1c2ccc(S(=O)(=O)N3CCC(C(=O)N4CC(C)CC(C)C4)CC3)cc2CC1C (stereo not given),-8.0,-0.6,-3.4,-8.2
O=C1C=CC(=O)c2c(O)c(CO)c(CO)c(O)c21,7.4,.,19.7*,16.6
CCN1C(=O)CC(c2ccccc2)N(C2CCCC2)c2nc(Nc3ccc(C(=O)NC4CCN(C)CC4)cc3OC)ncc21 (stereo not given),2.3,-7.5,10.4*,4.3
COc1cc(-c2ccc(Nc3ccccc3C(=O)O)c(OC)c2)ccc1Nc1ccccc1C(=O)O,2.4,24.8*,0.7,5.6
Cc1ccc(C(=O)NC(C)c2ccccc2)cc1S(=O)(=O)N1CCOCC1 (stereo not given),-23.6,.,1.5,-14.6
Cc1ccc([C@@H]2[C@@H]3C(=O)N(C)C(=O)[C@@H]3[C@]3(C)C(=O)N(Cc4ccccc4)CC(=O)N23)o1,4.6,24.9*,1.7,-7.2
COCCNC(=O)CN(Cc1cccs1)C(=O)CCC(=O)Nc1nccs1,-10.0,0.8,1.6,-2.2
Cc1nn2c(=O)cc(CSc3ccccc3NC(=O)c3ccccc3)nc2s1,-1.0,2.7,-0.6,-3.3
COc1ccc(NC(=O)c2cc(-c3ccncc3)nc3ccc(Br)cc23)cc1OC,-0.3,-1.6,8.8*,-2.2
CN(CC(=O)Nc1c(Cl)cccc1Cl)C(=O)c1ccccc1SCC(=O)N1CCCC1,-1.6,.,0.4,0.2
C=CCN1C(=O)C2(C(C(=O)c3ccc(C)o3)=C(O)C(=O)N2CCCN2CCOCC2)c2ccccc21 (stereo not given),2.1,6.5,-0.4,3.8
COc1ccc(C(=O)Nc2ccc(C(=O)N3CCCCC3)cc2)cc1OC,-0.5,4.4,1.0,0.3
SMILES,PKA-R2B activ,UCH37 DUB inh,Rin1-Abl PPI inh,PKA-R1A act
COc1cccc(Nc2ccccc2C(=O)O)c1,-5.6,2.4,-6.7,-8.7
C[C@@H](OC(=O)N(C)Cc1ccccc1)[C@H]1O[C@]2(C)CCCC[C@H]1O2,1.1,30.0*,1.1,2.8
Cn1c(=O)c2ncn(CC(=O)NCCOc3ccccc3)c2n(C)c1=O,6.7,5.9,1.4,2.8
CC(=O)NS(=O)(=O)c1ccc(Nc2ccc([N+](=O)[O-])c3nonc23)cc1,3.8,25.0*,-13.8,-3.2
CC(C)C(C(=O)O)N1C(=O)/C(=C/c2cccn2C)SC1=S (stereo not given),-0.6,24.9*,0.0,-6.4
Cn1c(=O)c2nnn(N=C(c3ccccc3)C3CC3)c2n(C)c1=O,.,33.9*,.,.
COc1cc(/C=C(\C#N)c2nc3ccc(C)cc3[nH]2)cc([N+](=O)[O-])c1O,-7.9,24.2*,-0.2,-4.2
Cc1cccc(NS(=O)(=O)c2ccc(C(=O)NCC3CCCO3)cc2)c1C (stereo not given),-11.5,0.4,-2.0,-1.7
C=C(C)COc1ccc2c(C)c(CC(=O)N3C[C@H]4C[C@@H](C3)c3cccc(=O)n3C4)c(=O)oc2c1,-1.8,-163.2,3.1,-6.1
CCC(C)NCC(=O)Nc1sc2c(c1C(N)=O)CCC2 (stereo not given),-3.8,-1.1,1.4,-8.5
O=C(O)C1Nc2c(O)cccc2C2C=CCC12 (stereo not given),1.4,6.8,20.5*,-2.6
COc1ccc(OC)c(-c2c3cc(O)c(=O)cc-3oc3cc(O)c(O)cc23)c1,-10.2,.,55.1*,-0.5
COc1cc2nc(SCC(=O)c3ccc(Br)cc3)n3nc(C)nc3c2cc1OC,0.5,0.4,2.0,4.8
CCOC(=O)c1ccc2ncc(C(=O)OCC)c(NCCN3CCOCC3)c2c1,10.0,2.4,-3.8,-6.0
O=C(c1ccc(OCC2CCCO2)cc1)N1CCc2ccccc2C1 (stereo not given),-4.4,1.8,-5.1,-9.6
COc1cc(NC(=O)CN(C)CCOc2ccccc2)c(C)cc1[N+](=O)[O-],8.2,3.7,-3.5,4.1
N=c1sccn1CC(=O)Nc1cccc2ccccc12,-7.3,20.3*,-2.0,3.8
O=[N+]([O-])c1ccc(N=NNc2ccccc2)cc1,3.0,5.3,0.2,-4.5
CCOc1ccc(N=Nc2c(=O)[nH]n3c(=O)c4c([nH]c23)CCCC4)cc1,7.8,24.6*,-2.5,-1.4
O=C(COC(=O)CNC(=O)c1ccc(Cl)c([N+](=O)[O-])c1)NNC(=O)c1cccs1,12.6,4.0,2.0,-0.2
COc1ccc(-c2nnn3c2nc(NCc2ccccc2)c2ccccc23)cc1,2.4,-81.0,-2.4,-1.6
COc1ccc(CNC(=S)NN=Cc2ccncc2)cc1,.,34.0*,.,.
COc1cc(/C=N/N2CCCCC2)cc([N+](=O)[O-])c1O,7.9,.,-2.8,-6.6
Cn1cccc1/C=C1\SC(=S)N(Nc2ccccc2)C1=O,-3.0,4.3,-3.8,0.6
CCOC(=O)c1c2ccccc2[n+]([O-])n1[C@@H](C)C(N)=O,0.2,32.3*,3.2,11.9
CC1(C)N([O-])c2cc([N+](=O)[O-])ccc2[N+]1=O,.,57.4*,.,.
CCOc1ccc(OCC)c(NC(=O)C2CCN(c3nn4c(=O)cc(C)nc4s3)CC2)c1,-5.8,23.2*,2.8,-1.8
CCN(CC)c1ccc(C(=O)c2ccccc2C(=O)O)c(O)c1,1.4,20.3*,-2.7,3.5
Nc1c(C(=O)NCC2CCCO2)c2nc3ccccc3nc2n1N=Cc1ccncc1 (stereo not given),.,2.5,.,.
O=[N+]([O-])c1cc(Cl)cc(C=NNC(=S)Nc2cc(S(=O)(=O)N3CCOCC3)ccc2Cl)c1O,.,23.2*,.,.
